Each block holds one compound with its values, some of them ahead of it.
Columns and labels:
Mus musculus [1] = assay: The compound was tested for percent reduction in plasma glucose after 6 days of treatment at 30 mg/kg/day in mice; assay type: functional
Summary of the method: (§1)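 Male C57BL/KsJ-db/db mice, 8 weeks old, chow ad libitum, grouped by similar starting plasma glucose (n = 4–6 per group). Dosed orally by gavage in 0.5% CMC vehicle (10 mL/kg) daily for 6 days. Retro-orbital blood taken 1 h post-dose on days 0 and 6. Plasma glucose and triglyceride measured with kits. % reduction = {1−[(TT/OT)/(TC/OC)]}×100 versus vehicle controls, mean ± SE.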

Mus musculus [2] = assay: The compound was tested for percent reduction in plasma triglyceride after 6 days of treatment at 30 mg/kg/day in mice; assay type: functional; summary of the method: as §1
[3] = The Kel value in female wistar rat at 100 mg/kg, p.o. dose; assay type: ADME, organism-based; parameters: dose 100 mg/kg, route oral; conditions: in vivo, po
Summary of the method: (§2)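 Wistar rats, 200–225 g, fasted 12 h with free access to water and fed 3 h after dosing. Single dose of 100 mg/kg p.o. given as a 0.5% CMC suspension. Retro-orbital blood, 0.4 mL, taken into heparinized tubes at several time points. Plasma drug measured by HPLC with fluorescence detection on a C18 column. Parameters from noncompartmental analysis, AUC by trapezoidal rule. Four rats per group, mean ± SD.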

[4] = The Cmax value in female wistar rat at 100 mg/kg, p.o. dose; assay type: ADME, organism-based; parameters: dose 100 mg/kg, route oral; conditions: in vivo, po; summary of the method: as §2
Rattus norvegicus [5] = assay: The AUC(0-t)value in female wistar rat at 100 mg/kg, p.o. dose […]; assay type: ADME, organism-based; parameters: dose 100 mg/kg, route oral; conditions: in vivo, po
Rattus norvegicus [6] = assay: (§3) The AUC(0-infinitive) value in female wistar rat at 100 mg/kg, p.o. dose; assay type: ADME, organism-based; parameters: time infinity, dose 100 mg/kg, route oral; conditions: in vivo, po; summary of the method: as §2
Mus musculus [7] = assay: The compound was tested for percent reduction in plasma glucose after 6 days of treatment at a dose of 200 mg/kg/day (oral gavage) in mice; assay type: functional; summary of the method: as §1
[8] = The Tmax value in female wistar rat at 100 mg/kg, p.o. dose; assay type: ADME, organism-based; parameters: dose 100 mg/kg, route oral; conditions: in vivo, po; summary of the method: as §2
Mus musculus [9] = assay: The compound was tested for percent reduction in plasma glucose after 6 days of treatment at a dose of 100 mg/kg/day (oral gavage) in mice; assay type: functional; summary of the method: as §1
Mus musculus [10] = assay: The compound was tested for percent reduction in plasma triglyceride after 6 days of treatment at 30 mg/kg/day; assay type: functional; summary of the method: as §1
Mus musculus [11] = assay: The compound was tested for percent reduction in plasma triglyceride after 6 days of treatment at 100 mg/kg/day in mice; assay type: functional; summary of the method: as §1
Mus musculus [12] = assay: The compound was tested for percent reduction in plasma triglyceride after 6 days of treatment at a dose of 100 mg/kg/day in mice; assay type: functional; summary of the method: as §1
[13] = The half life value in female wistar rat at 100 mg/kg, p.o. dose; assay type: ADME, organism-based; parameters: dose 100 mg/kg, route oral; conditions: in vivo, po; summary of the method: as §2
[14] = target: T1, Peroxisome proliferator-activated receptor alpha (Homo sapiens) (UniProt Q07869); assay: Fold activation against Peroxisome proliferator activated receptor alpha (50 uM)
T1 sequence (whole entry): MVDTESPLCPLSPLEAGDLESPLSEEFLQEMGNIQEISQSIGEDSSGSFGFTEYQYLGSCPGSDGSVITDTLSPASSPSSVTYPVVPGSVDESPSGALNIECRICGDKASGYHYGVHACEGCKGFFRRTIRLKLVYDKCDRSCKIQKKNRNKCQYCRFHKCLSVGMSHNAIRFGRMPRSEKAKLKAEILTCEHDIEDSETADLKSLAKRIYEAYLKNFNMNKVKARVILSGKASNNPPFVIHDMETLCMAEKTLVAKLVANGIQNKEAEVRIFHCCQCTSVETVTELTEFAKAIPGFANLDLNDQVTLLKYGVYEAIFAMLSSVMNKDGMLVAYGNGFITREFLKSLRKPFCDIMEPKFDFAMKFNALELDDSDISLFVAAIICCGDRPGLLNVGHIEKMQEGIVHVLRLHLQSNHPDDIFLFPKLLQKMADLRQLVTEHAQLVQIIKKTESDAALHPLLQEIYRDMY
Summary of the method: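 GAL4 fusion of human PPARα LBD (aa 167–468) with a GAL4-response-element luciferase reporter, transiently transfected into HEK-293 cells. Cells kept in DMEM with 10% delipidated serum, seeded 43 h post-transfection, then treated at 50 μM. DMSO (1:1000) served as blank. Luciferase read as fold activation over untreated cells. Mean of three to four experiments.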

Rattus norvegicus [15] = assay: (§4) The AUC(0-t)value in female wistar rat at 100 mg/kg, p.o. dose; assay type: ADME, organism-based; parameters: dose 100 mg/kg, route oral; unit not given here; conditions: in vivo, po; summary of the method: as §2
[16] = The Tmax value in male wistar rat at 100 mg/kg, p.o. dose; assay type: ADME, organism-based; parameters: dose 100 mg/kg, route oral; conditions: in vivo, po; summary of the method: as §2
Rattus norvegicus [17] = assay: The AUC(0-infinitive) value in male wistar rat at 100 mg/kg, p.o. dose; assay type: ADME, organism-based; parameters: time infinity, dose 100 mg/kg, route oral; conditions: in vivo, po; summary of the method: as §2
Mus musculus [18] = assay: The compound was tested for percent reduction in plasma glucose after 6 days of treatment at a dose of 100 mg/kg/day in mice; assay type: functional; summary of the method: as §1
[19] = The Cmax value in male wistar rat at 100 mg/kg, p.o. dose; assay type: ADME, organism-based; parameters: dose 100 mg/kg, route oral; conditions: in vivo, po; summary of the method: as §2
Rattus norvegicus [20] = assay: The AUC(0-t)value in male wistar rat at 100 mg/kg, p.o. dose; assay type: ADME, organism-based; parameters: dose 100 mg/kg, route oral; conditions: in vivo, po; summary of the method: as §2
Rattus norvegicus [21] = assay: as §3; assay type: ADME, organism-based; parameters: time infinity, dose 100 mg/kg, route oral; unit not given here; conditions: in vivo, po; summary of the method: as §2
[22] = The Kel value in male wistar rat at 100 mg/kg, p.o. dose; assay type: ADME, organism-based; parameters: dose 100 mg/kg, route oral; conditions: in vivo, po; summary of the method: as §2
[23] = The half life value in male wistar rat at 100 mg/kg, p.o. dose; assay type: ADME, organism-based; parameters: dose 100 mg/kg, route oral; conditions: in vivo, po; summary of the method: as §2
Mus musculus [24] = assay: The compound was tested for percent reduction in plasma triglyceride after 6 days of treatment at a dose of 100 mg/kg/day (oral gavage) in mice; assay type: functional; summary of the method: as §1
Mus musculus [25] = assay: The compounds(21:4) were tested for percent reduction in plasma glucose after 6 days of treatment at 200 mg/kg/day(oral gavage) in mice; assay type: functional; summary of the method: as §1
Mus musculus [26] = assay: The compounds(3:7) were tested for percent reduction in plasma glucose after 6 days of treatment at 200 mg/kg/day(oral gavage) in mice; assay type: functional; summary of the method: as §1
Mus musculus [27] = assay: The compound was tested for percent reduction in plasma triglyceride after 6 days of treatment at a dose of 200 mg/kg/day (oral gavage) in mice; assay type: functional; summary of the method: as §1
Rattus norvegicus [28] = assay: as §4; assay type: ADME, organism-based; parameters: dose 100 mg/kg, route oral; conditions: in vivo, po; summary of the method: as §2

Structure (SMILES): Cc1c(C)c2c(c(C)c1OCc1ccccc1)CCC(C)(CN1CCC[C@H]1COc1ccc(CC3SC(=O)[N-]C3=O)cc1)O2.[Na+] (some centres not stated)
Reduction (Mus musculus [1]): 36%
Reduction (Mus musculus [2]): 66%

k el [3]: 0.000106 s⁻¹
Cmax [4]: 9920 ng/mL
AUC (Rattus norvegicus [5]): 44.2 µg/h/mL
AUC (Rattus norvegicus [6]): 44.94 µg/h/mL
Tmax [8]: 1.38 h
Structure (SMILES): Cc1c(C)c2c(c(C)c1O)CCC(C)(CN(C)CCOc1ccc(/C=C3\SC(=O)NC3=O)cc1)O2 (configuration not stated)
Reduction (Mus musculus [7]): 36%

Structure (SMILES): Cc1c(C)c2c(c(C)c1OCc1ccccc1)CCC(C)(CN1CCC[C@H]1COc1ccc(/C=C3\SC(=O)NC3=O)cc1)O2 (some centres not stated)
Reduction (Mus musculus [9]): 68%
Reduction (Mus musculus [1]): 41%
Reduction (Mus musculus [10]): 26%

Structure (SMILES): Cc1c(C)c2c(c(C)c1OCc1ccccc1)CCC(C)(CN1CCC[C@@H](Oc3ccc(/C=C4\SC(=O)NC4=O)cc3)C1)O2 (some centres not stated)
Reduction (Mus musculus [9]): 5%
Reduction (Mus musculus [11]): 24%

k el [3]: 2.22e-05 s⁻¹
Cmax [4]: 1830 ng/mL
half-life [13]: 9.27 h
Fold activation [14]: 1.79
AUC (Rattus norvegicus [15]): 15.83
Tmax [16]: 4.33 h
AUC (Rattus norvegicus [17]): 21.02 µg/h/mL
Cmax [19]: 2170 ng/mL
AUC (Rattus norvegicus [20]): 14.26 µg/h/mL
AUC (Rattus norvegicus [21]): 29.76
k el [22]: 3.33e-05 s⁻¹
Tmax [8]: 3.33 h
half-life [23]: 5.78 h
Structure (SMILES): Cc1c(C)c2c(c(C)c1OCc1ccccc1)CCC(C)(COc1ccc(CC3SC(=O)NC3=O)cc1)O2 (configuration not stated)
Reduction (Mus musculus [12]): 34%
Reduction (Mus musculus [18]): 64%

Structure (SMILES): Cc1c(C)c2c(c(C)c1OCc1ccccc1)CCC(C)(CN1CCC[C@H]1COc1ccc(/C=C3\SC(=O)[N-]C3=O)cc1)O2.[Na+] (some centres not stated)
Reduction (Mus musculus [1]): 8%
Reduction (Mus musculus [2]): 58%

k el [3]: 1.94e-05 s⁻¹
Cmax [4]: 1090 ng/mL
half-life [13]: 10.4 h
Fold activation [14]: 0.67
AUC (Rattus norvegicus [15]): 14.4
AUC (Rattus norvegicus [21]): 18.5
Tmax [8]: 4.33 h
Structure (SMILES): Cc1c(C)c2c(c(C)c1OCc1ccccc1)CCC(C)(COc1ccc(/C=C3\SC(=O)NC3=O)cc1)O2 (configuration not stated)
Reduction (Mus musculus [9]): 39%
Reduction (Mus musculus [24]): 38%

Structure (SMILES): Cc1c(C)c2c(c(C)c1O)CCC(C)(CN1CCC[C@H]1COc1ccc(/C=C3\SC(=O)NC3=O)cc1)O2 (some centres not stated)
Reduction (Mus musculus [9]): 37%
Reduction (Mus musculus [11]): 36%

Structure (SMILES): Cc1c(C)c2c(c(C)c1OCc1ccccc1)CCC(C)(CN1CCC[C@H]1COc1ccc(CC3SC(=O)NC3=O)cc1)O2 (some centres not stated)
Reduction (Mus musculus [9]): 26%
Reduction (Mus musculus [1]): 23%

k el [3]: 6.94e-05 s⁻¹
Cmax [4]: 680 ng/mL
half-life [13]: 2.82 h
Fold activation [14]: 0.58
AUC (Rattus norvegicus [15]): 2.44
AUC (Rattus norvegicus [21]): 3.12
Tmax [8]: 1.75 h
Structure (SMILES): Cc1c(C)c2c(c(C)c1O)CCC(C)(COc1ccc(/C=C3\SC(=O)NC3=O)cc1)O2 (configuration not stated)
Reduction (Mus musculus [9]): 62%
Reduction (Mus musculus [24]): 26%

Structure (SMILES): Cc1c(C)c2c(c(C)c1OCc1ccccc1)CCC(C)(CN1CCC[C@@H](Oc3ccc(/C=C4\SC(=O)NC4=O)cc3)C1)O2.Cc1c(C)c2c(c(C)c1OCc1ccccc1)CCC(C)(CN1CCC[C@H]1COc1ccc(/C=C3\SC(=O)NC3=O)cc1)O2 (some centres not stated)
Reduction (Mus musculus [25]): 52%
Reduction (Mus musculus [26]): 53%

Structure (SMILES): Cc1c(C)c2c(c(C)c1O)CCC(C)(CN(C)CCOc1ccc(CC3SC(=O)NC3=O)cc1)O2 (configuration not stated)
Reduction (Mus musculus [7]): 3%

Structure (SMILES): Cc1c(C)c2c(c(C)c1OCc1ccccc1)CCC(C)(CN1CCC[C@H]1COc1ccc(CC3SC(=O)NC3=O)cc1)O2.Cl (some centres not stated)
Reduction (Mus musculus [1]): 12%

Tmax [16]: 2 h
AUC (Rattus norvegicus [17]): 5.68 µg/h/mL
Cmax [19]: 770 ng/mL
AUC (Rattus norvegicus [20]): 5.09 µg/h/mL
k el [22]: 5.28e-05 s⁻¹
half-life [23]: 3.9 h
Structure (SMILES): Cc1c(C)c2c(c(C)c1O)CCC(C)(COc1ccc(CC3SC(=O)NC3=O)cc1)O2 (configuration not stated) [TROGLITAZONE]
Reduction (Mus musculus [27]): 50%
Reduction (Mus musculus [18]): 26%
Reduction (Mus musculus [7]): 24%

k el [3]: 4.17e-05 s⁻¹
Cmax [4]: 4120 ng/mL
half-life [13]: 4.87 h
AUC (Rattus norvegicus [28]): 27.47 µg/h/mL
AUC (Rattus norvegicus [6]): 34.49 µg/h/mL
Tmax [8]: 3.25 h
Structure (SMILES): Cc1c(C)c2c(c(C)c1OCc1ccccc1)CCC(C)(CN(C)CCOc1ccc(/C=C3\SC(=O)NC3=O)cc1)O2 (configuration not stated)
Reduction (Mus musculus [7]): 45%

— ChEMBL document CHEMBL1132354, “Novel antidiabetic and hypolipidemic agents. 5. Hydroxyl versus benzyloxy containing chroman derivatives” (J Med Chem, 1999)
